Mdm2-MdmX inh: inhibitors of human Mdm2/MdmX interaction; O15151+Q00987; SaOS-2 split-luciferase Mdm2/MdmX complementation, luminescence; inhibition, % at 8 µM; actives 3% (n = 330,000);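 active means inhibition of at least 50% at 8 µM in the primary screen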
CHOP UPR activ: apoptotic UPR (CHOP) activation; activation, % at 10 µM; CHO-CHOP luciferase reporter, luminescence; percent of tunicamycin response over DMSO baseline; actives 0.34% (n = 330,000);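 active means at 10 µM dose, activation of 40% or more, normalized to positive control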;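 further: 100% = tunicamycin at 10 µg/mL and 0% = DMSO alone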
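System: CHO-CHOP luciferase reporter cell line; amount: 500 cells/well; buffer or medium: F12 medium containing 10% fetal bovine serum; incubation: 6 h compound exposure at 37 °C after overnight seeding; measured by: luciferase luminescence after 10 min with Steady-Glo reagent; evaluation: % reporter activation, DMSO baseline versus tunicamycin full activation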
ABHD5-PLIN5 inh: ABHD5-PLIN5 protein interaction inhibition; Q00G26+Q8WTS1; Split G. princeps luciferase complementation, luminescence, 4 h; inhibition, % at 4 µM; actives 0.78% (n = 360,000); AID 602281;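 active means inhibition above the mean inhibition across every tested compound plus 3 SD, cut at about 22% in these data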;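 further: 0% = DMSO only wells and the 100% control is not disclosed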
Target sequence (Q00G26 whole entry, looked up): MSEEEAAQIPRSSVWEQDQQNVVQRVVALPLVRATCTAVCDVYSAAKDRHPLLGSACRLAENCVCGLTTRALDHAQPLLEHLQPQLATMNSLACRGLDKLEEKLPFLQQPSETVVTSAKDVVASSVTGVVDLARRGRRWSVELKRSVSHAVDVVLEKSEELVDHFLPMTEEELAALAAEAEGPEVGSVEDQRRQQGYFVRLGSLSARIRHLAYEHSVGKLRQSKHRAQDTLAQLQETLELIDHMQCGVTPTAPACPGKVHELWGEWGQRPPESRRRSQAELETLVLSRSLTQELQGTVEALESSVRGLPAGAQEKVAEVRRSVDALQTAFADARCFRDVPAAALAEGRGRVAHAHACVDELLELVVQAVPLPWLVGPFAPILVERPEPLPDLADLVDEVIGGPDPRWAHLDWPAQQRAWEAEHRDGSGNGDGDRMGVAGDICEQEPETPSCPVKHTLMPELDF
Target sequence (Q8WTS1 whole entry, looked up): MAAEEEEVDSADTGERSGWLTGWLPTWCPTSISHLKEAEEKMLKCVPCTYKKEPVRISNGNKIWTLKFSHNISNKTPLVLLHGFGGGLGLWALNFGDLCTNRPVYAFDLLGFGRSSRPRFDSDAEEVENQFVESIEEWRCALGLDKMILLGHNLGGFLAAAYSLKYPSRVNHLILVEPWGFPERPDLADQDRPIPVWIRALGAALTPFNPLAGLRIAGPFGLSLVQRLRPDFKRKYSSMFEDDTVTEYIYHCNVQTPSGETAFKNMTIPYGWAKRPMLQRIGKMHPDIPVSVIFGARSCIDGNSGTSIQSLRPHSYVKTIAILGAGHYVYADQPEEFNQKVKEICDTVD
UPR XBP1 act: activators of adaptive arm of unfolded protein response (XBP1). activation, % at 20 µM. CHO-XBP1 luciferase reporter, IRE1-XBP1 UPR activation, luminescence; percent of tunicamycin response, DMSO as zero. AID 463104. actives 0.33% (n = 330,000);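 active means versus positive control, 20 µM dose yields 30% or more activation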;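 further: 100% = tunicamycin at 10 µg/mL and 0% = DMSO only wells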
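Material: CHO cell line with stable XBP1 luciferase reporter; buffer or medium: F12 medium containing 10% fetal bovine serum; compound: single point, 20 µM final compound, 1% DMSO; incubation: 6 h treatment, 37 °C; measured by: glow luminescence from Steady-Glo reagent; evaluation: activation, % of tunicamycin; control set: tunicamycin high, DMSO low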
Granule exo inh: lytic granule exocytosis inhibition; actives 0.66% (n = 360,000); inhibition, % at 10 µM; TALL-104 LAMP-1 surface exposure, flow cytometry; cells stimulated with thapsigargin and PMA;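 active means inhibition above about 55%, limit read from the data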
Mdm2-MdmX conf: human Mdm2/MdmX binding inhibition, confirmed; luminescent assay; inhibition, % at 8 µM; actives 55% (n = 10,000); shares compounds with Mdm2-MdmX inh; in the data active means inhibition above about 40%
FLuc counter: counter-screen for Mdm2/MdmX inhibitors: full-length luciferase. shares compounds with Mdm2-MdmX inh. SaOS-2 full-length luciferase counterscreen, luminescence. inhibition, % at 8 µM. actives 77% (n = 6,200). AID 504607;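 active means mean inhibition at 8 µM reaching about 37%, which flags the compound as non-specific, limit read from the data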;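 further: p53-null SaOS-2 cells with luciferase driven by a doxycycline-inducible promoter; compound on cells about two nights before reading with doxycycline added after day one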
Numbers without * were called inactive; · = not tested or not shown. Sampled rows, rich in hits. Any-hit rate of the full collection: about 4%.

SMILES	Mdm2-MdmX inh	CHOP UPR activ	ABHD5-PLIN5 inh	UPR XBP1 act	Granule exo inh	Mdm2-MdmX conf	others
O=C(NCCCN1CCOCC1)c1cc(S(=O)(=O)N2CCOCC2)c(Cl)cc1Cl	-3	0	-9	0	0	·
O=C(c1ccc(F)cc1F)N1CCCC(c2nc(-c3ccc(F)cc3)no2)C1 (stereo not given)	7	4	6	-3	1	·
Cc1cccc(NC(=O)CSc2nc3c([nH]c4ccccc43)c(=O)n2C)c1	65*	9	1	18	19	1
CC(C)Cc1ccc(C2=CSC3=NCCN23)cc1	16	1	7	-1	-5	·
C=CCNC(=O)c1ccc(CN(c2ccc(OCC)cc2)S(=O)(=O)c2ccc(C)cc2)cc1	50	1	9	-3	-2	40	FLuc counter=50*
O=S1(=O)c2ccc(Br)cc2N2CCC[C@H]2CN1Cc1ccccc1	52*	4	-9	2	10	51*	FLuc counter=37*
C=CCn1c(CNc2ccccc2)nnc1SCC(=O)N/N=C/c1ccc(O)cc1O	29	2	3	-1	-8	·
Brc1ccc(CSc2nnc(-c3cccnc3)o2)cc1	20	-1	-9	2	2	·
COc1ccc(CN(C)Cc2cc(=O)oc3cc(C)c(C(C)C)cc23)cc1OC	20	0	-8	1	1	·
COc1ccc(C2CC(=O)c3c(C)nc(N4CCN(c5ccccc5)CC4)nc3C2)cc1 (stereo not given)	9	1	-2	-1	3	·
Cc1ccc(S(=O)(=O)N(Cc2n[nH]c(=S)n2-c2ccccc2)c2ccccc2)cc1	-14	-2	-10	-4	1	·
COc1cccc2c(SCC(=O)N/N=C/c3ccc(O)cc3O)cc(C)nc12	54*	-2	3	-1	0	46*	FLuc counter=65*
COc1ccc(/C=C/C(=O)NCCCc2ccccc2)cc1	-12	0	4	-3	3	·
COC(=O)c1ccc2c(=O)n(Cc3ccc(C(=O)NCCCN4CCC(C)CC4)cc3)c(=S)[nH]c2c1	-6	-1	21	0	1	·
COc1ccc2nc(N/C(N)=N/C(=S)Nc3ccc(C)c(C)c3)nc(C)c2c1	56*	4	·	-3	·	53*	FLuc counter=56*
O=C(N/N=C/C=C/c1ccco1)c1ccncc1	-3	0	21	1	-1	·
COc1ccc(-c2cc(-c3ccccc3)no2)cc1	-174	-2	-1	-7	-5	·
Cc1sc2ncnc(NCc3cccs3)c2c1C	52*	9	2	6	-6	28
COc1ccc(/C=N/Nc2nonc2N)cc1OC	51*	1	-4	2	0	8
Cc1cc(/C=C(/C#N)C(=O)O)c(C)n1CCC(C)C	12	-1	5	-3	-11	·
CNC(=O)C1CC(=O)N(c2ccc(F)c(Cl)c2)C1 (stereo not given)	5	0	-1	-1	-2	·
Cc1ccc(NC(=O)CN(C)C(=O)c2ccc(Sc3nncn3C)c([N+](=O)[O-])c2)cc1	18	0	3	-2	-6	·
CCC1Oc2ccc(C)cc2N(CC(=O)NCc2ccco2)C1=O (stereo not given)	2	-1	4	-2	5	·
Cc1ccc(Cc2cnc(NC(=O)c3ccco3)s2)cc1	-97	-1	5	-5	0	·
CCOC(=O)CS(=O)(=O)c1nc(-c2ccc(F)cc2)cc(C(F)(F)F)n1	100*	-7	53*	-11	96*	98*	FLuc counter=51*
SMILES	Mdm2-MdmX inh	CHOP UPR activ	ABHD5-PLIN5 inh	UPR XBP1 act	Granule exo inh	Mdm2-MdmX conf	others
O=C(COC(=O)/C=C/c1ccc(C(F)(F)F)cc1)NC(=O)NCc1ccco1	12	-2	8	-5	-4	·
O=C1c2ccccc2C(=O)C1c1nccc2ccccc12	67*	-8	6	-12	-4	10
CCn1cc([N+](=O)[O-])c(C(=O)N2N=C(c3ccc4ccccc4c3)CC2c2ccccc2O)n1 (stereo not given)	61*	6	8	9	-1	59*	FLuc counter=86*
O=C(NC1CCCCCC1)C1CCC(CNS(=O)(=O)c2ccc(Br)s2)CC1 (stereo not given)	51*	-1	4	-3	4	11
Cc1cc(C)c2nc(NNC(=O)c3ccc(S(=O)(=O)N4CC(C)CC(C)C4)cc3)sc2c1 (stereo not given)	84*	1	29*	12	2	70*	FLuc counter=23
N/C(=N\c1nc2ccccc2o1)NC(=O)c1ccccc1NC(=O)c1ccccc1	22	0	-5	5	2	·
C=CCN1C(=O)/C(=c2\sc3nc(=O)c(Cc4ccccc4)nn3c2=O)c2ccccc21	16	0	-7	1	-7	·
COC1=C(N)C(=O)c2nc(-c3nc(C(=O)O)c(C)c(-c4ccc(OC)c(OC)c4O)c3N)ccc2C1=O	100*	10	·	-9	·	100*	FLuc counter=2
Cc1cc(C(=O)N2CC=C(c3ccccc3)CC2)c2ccccc2n1	55*	1	-5	-2	17	74*	FLuc counter=65*
COc1ccc(NC(=O)c2cc(-c3ccccc3)nc3c2c(C)nn3-c2ccccc2)c(OC)c1	54*	3	-1	-2	12	9
COc1ccc(C2=Nn3c(nnc3-c3ccccc3Cl)SC2)cc1OCC1CC1	73*	0	-9	12	1	57*	FLuc counter=45*
Cc1ccc(SCC(=O)N(C)C2CCS(=O)(=O)C2)cc1 (stereo not given)	17	1	0	-1	-2	·
O=C(CCCCCn1c(=S)[nH]c2ccc(N3CCOCC3)cc2c1=O)NCCc1ccccc1	51*	2	3	2	-1	-10
CC(=O)/C=C/c1ccccc1O	-3	-3	0	-4	-3	·
COC(=O)c1c(NC(=O)COC(=O)c2ccc(C)s2)sc2c1CCCCC2	52*	0	2	2	0	13
CCOCCCNC(=O)NC12CC3CC(CC(C3)C1)C2	2	0	-3	3	-3	·
COc1cccc2sc(N(CCCN(C)C)C(=O)c3ccc(S(=O)(=O)N4CCc5ccccc5C4)cc3)nc12	62*	8	22	6	27	23

Source: PubChem (several laboratories)
